The source made the active and inactive calls. The rule behind the calls is not given here.
How the values were obtained:
[1] = tested on: HCT-116; experiment: Antitumor activity against human HCT-116 cells xenografted in nude mouse assessed as decrease tumor volume at 75 mg/kg, iv administered once per week measured after 29 days; assay type: functional, organism-based; conditions: time 29.0 day
Procedure, shortened: (§1)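 Female BALB/c nu/nu mice (19–21 g) received 0.1 mL of HCT116 suspension (1 × 10^7 viable cells/mL, Hanks' buffer) s.c. At day 20 (tumours ~100 mm3), they were randomised into groups of eight. Dosing was i.v. via lateral tail vein at 10 mL/kg for 29 days. Blinded caliper volumes (L × W² × π/6) were taken every 2–4 days. Comparison to […] vehicle controls used one-way ANOVA/Dunnett; log-volume slopes gave growth rate.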

[2] = tested on: HCT-116; experiment: Antitumor activity against human HCT-116 cells xenografted in nude mouse assessed as decrease tumor growth at 75 mg/kg, iv administered once per week measured after 29 days; assay type: functional, organism-based; conditions: time 29.0 day; procedure, shortened: as §1

**Q.** `O=c1[nH]cc(F)c(=O)[nH]1` was tested. Which Activity [1] did it give?
**A.** Active

**Q.** What about the Activity [2] of the same molecule?
**A.** Active

Source: ChEMBL document CHEMBL5661964, “Selective in vivo and in vitro effects of a small molecule inhibitor of cyclin-dependent kinase 4” (J Natl Cancer Inst, 2001)
